Test results taken from PMC6607903 (Clinical cancer research : an official journal of the …, 2015).

Assays:
[1] = test system: HPV-negative head and neck cancer cell lines; conditions: cited from earlier work
[2] = assay type: in vivo
locally advanced HNSCC = assay: Response evaluation; assay type: in vivo, human
In short: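 Test compound was infused IV over 1 h, Mon/Wed/Fri, for one week before radiation and then through weeks 1–7. Cisplatin 100 mg/m2 was given on days 2, 23 and 44 (adjustable to 40 mg/m2/week), never on the same day. IMRT delivered 70 Gy in 2 Gy daily fractions to gross disease and 56 Gy in 1.6 Gy fractions to the elective neck. Response was scored by RECIST 1.1 plus site-investigator overall assessment from imaging, PET/CT 12 weeks post-therapy, examination and histology.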

[3] = monotherapy; cited from earlier work
[4] = Plasma pharmacokinetics of CUDC-101 and metabolite in patients; assay type: in vivo, human; conditions: for AUC(0-t) / Cmax / Tmax / Vd / clearance / half-life: human, iv
EGFR = assay: IHC of phosphorylated EGFR in paired tumor biopsies; assay type: in vivo, human; conditions: 2 pairs, 275 mg/m^2
In short: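 Post-dose tumour biopsies were taken 60±30 min after the end of a 1-h IV infusion of test compound on day −5 or −3, and paired with pre-treatment archival tumour. Staining was done on 5-μm paraffin sections. Antigen retrieval used 10mM Tris, 1mM EDTA, 0.05% Tween 20, pH 9.0, at 95°C for 10 min then 90°C for 5 min. Primary antibody was anti-pEGFR Y1068.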

Akt = conditions: compared with erlotinib or SAHA alone; cited from earlier work

Compound: C#Cc1cccc(Nc2ncnc3cc(OC)c(OCCCCCCC(=O)NO)cc23)c1 [CUDC-101, 7-(4-(3-ethylnylphenylamino)-7-methoxyquinazolin-6-yloxy)-N-hydroxyheptanamide]
- Activity in HPV-negative head and neck cancer cell lines [1]: has activity
- Single adverse event (discontinuation) at dose level 1 ([2]; human, in vivo, 1 week): grade 2 joint pain and myalgia
- Patients who experienced a serious adverse event (SAE) ([2]; human, in vivo, 8 weeks): 7
- Patients who experienced at least one AE ([2]; in vivo): All patients
- Patients with an SAE considered related to any agent ([2]; in vivo): Five
- Post-treatment clinical assessment: stable, patients (%) (locally advanced HNSCC; 11 patients, combination with cisplatin and radiation): 4 (37%)
- Patients progression free (locally advanced HNSCC; median of 1.47 (0.68 – 2.3) years of follow-up): 90%
- MTD as a single agent [3]: 275 mg/m^2
- Dose dependent increase in exposure or peak concentration ([4]; 225 vs 275 mg/m^2): no clear dose dependent increase
- Accumulation with this dosing regimen ([4]; IV 3 times per week, days −7 to 43): low probability of accumulation
- AUC(0-t) ([4]; plasma, 225 mg/m2): 9920 ng·h/mL
- Cmax ([4]; plasma, 225 mg/m2): 13100 ng/mL
- Tmax ([4]; plasma, 225 mg/m2): 0.542 h
- Vd ([4]; plasma, 225 mg/m2): 26.6 L
- clearance ([4]; plasma, 225 mg/m2): 938 mL/min
- half-life ([4]; plasma, 225 mg/m2): 2.83 h
- AUC(0-t) ([4]; plasma, 225 mg/m^2): 7110 ng·h/mL
- Cmax ([4]; plasma, 225 mg/m^2): 8890 ng/mL
- Tmax ([4]; plasma, 225 mg/m^2): 1.25 h
- Vd ([4]; plasma, 225 mg/m^2): 54.4 L
- clearance ([4]; plasma, 225 mg/m^2): 895 mL/min
- half-life ([4]; plasma, 225 mg/m^2): 3.91 h
- AUC(0-t) ([4]; plasma, 275 mg/m2): 8000 ng·h/mL
- Cmax ([4]; plasma, 275 mg/m2): 7890 ng/mL
- Tmax ([4]; plasma, 275 mg/m2): 0.5 h
- Vd ([4]; plasma, 275 mg/m2): 42.3 L
- clearance ([4]; plasma, 275 mg/m2): 1060 mL/min
- half-life ([4]; plasma, 275 mg/m2): 2.88 h
- AUC(0-t) ([4]; plasma, 275 mg/m^2): 7770 ng·h/mL
- Cmax ([4]; plasma, 275 mg/m^2): 7820 ng/mL
- Tmax ([4]; plasma, 275 mg/m^2): 0.742 h
- Vd ([4]; plasma, 275 mg/m^2): 76 L
- clearance ([4]; plasma, 275 mg/m^2): 1020 mL/min
- half-life ([4]; plasma, 275 mg/m^2): 6.41 h
- Peak concentrations and exposure between days −7 and 43 ([4]; plasma, IV 3 times per week): similar
- Exposure to the parent compound compared to its metabolite ([4]; plasma, all subjects): greater in all subjects
- Phosphorylation of EGFR (Y1068 and Y1173) in tumor biopsies (EGFR): trend of EGFR inhibition
- Phosphorylation of Akt (Akt): reduced phosphorylation of Akt

Compound: N.N.[Cl][Pt][Cl] [Cisplatin, reference compound]
- SAE: Failure to thrive ([2]; Dose Level 1, 225 mg/m^2 CUDC-101, agent Cisplatin/Radiation): 1 (25%)
